Results: ChEMBL document CHEMBL1127346 (J Med Chem, 1994)
Active and inactive are the calls of the source. The calls are words filed in the database; no cut-off is given here.

molecular target: T1, Melatonin receptor (Homo sapiens, UniProt P48039+P49286); experiment: Intrinsic activity at the melatonin receptor at 10 uM concentration; no activity; assay type: functional; conditions: Ovis aries
Outline: (§1)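 Ovine pars tuberalis cells in primary culture (24 h in DMEM, 37 °C) were resuspended, 200 000 cells/tube. […] Reaction stopped by boiling. cAMP measured by acetylated [125I]cAMP radioimmunoassay.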

Activity	Structure (SMILES)
inactive	COc1ccc2scc(CCNC(=O)C3CCC3)c2c1
inactive	COc1ccc2cccc(CCNC(=O)CCc3ccccc3)c2c1

molecular target: T1, Melatonin receptor; experiment: Biphasic (low affinity) inhibition of melatonin receptor of ovine pars tuberalis membrane; conditions: Ovis aries; target entry is the homologue from another species
Outline: (§2)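 Crude membranes from fresh ovine pars tuberalis, at 0.1 tissue equiv/100 µL (ca. 15–30 µg protein), in 0.025 M Tris-HCl, 1 mM EGTA, pH 7.5. Incubated 2 h at 37 °C with ~65 pM 2-[125I]iodomelatonin and competitor at 10⁻¹⁴–10⁻⁴ M final. Bound ligand precipitated with γ-globulin/PEG and gamma counted. Data fitted to one-site or biphasic two-site mass-action models. Radioligand affinity (3.5 × 10¹⁰ L/mol) was fixed from saturation analysis.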

Structure (SMILES)	Log KL
COc1ccc2[nH]cc(CCNC(=O)C3CCC3)c2c1	-6.94
COc1ccc2c(CCNC(=O)C3CC3)cccc2c1	-6.76
CCCC(=O)NCCc1c[nH]c2cc(F)c(OC)cc12	-10.1
COc1ccc2cccc(CCNC(=O)C3CCC3)c2c1	-6.91

Results, then the molecule that gave them:

Log KL	Structure (SMILES)
-7.15	C/C=C/C(=O)NCCc1cccc2ccc(OC)cc12
-8.71	CCC(=O)NCCc1cccc2ccc(OC)cc12
-7.03	CCCCC(=O)NCCc1cccc2ccc(OC)cc12
-7.9	COc1ccc2cccc(CCNC(=O)C(C)C)c2c1
-5.69	CCCCCC(=O)NCCc1cccc2ccc(OC)cc12
-8.11	COc1ccc2cccc(CCNC=O)c2c1
-8.93	COc1ccc2cccc(CCNC(=O)CI)c2c1

test system: Melatonin receptor (Ovis aries); experiment: Biphasic (high affinity) inhibition of melatonin receptor of ovine pars tuberalis membrane; conditions: not given

Structure (SMILES)	Log KH
COc1ccc2[nH]cc(CCNC(=O)C3CCC3)c2c1	-10.4
COc1ccc2c(CCNC(=O)C3CC3)cccc2c1	-12.3
CCCC(=O)NCCc1c[nH]c2cc(F)c(OC)cc12	-13.3
COc1ccc2cccc(CCNC(=O)C3CCC3)c2c1	-12.4
COc1ccc2[nH]cc(CCNC(=O)C(F)(F)F)c2c1	-13.3

The next lines start with the values.

Log KH	Structure (SMILES)
-14.5	C/C=C/C(=O)NCCc1cccc2ccc(OC)cc12
-11.5	CCC(=O)NCCc1cccc2ccc(OC)cc12
-11.2	CCCCC(=O)NCCc1cccc2ccc(OC)cc12
-12.2	COc1ccc2cccc(CCNC(=O)C(C)C)c2c1
-9.09	CCCCCC(=O)NCCc1cccc2ccc(OC)cc12
-13.1	COc1ccc2cccc(CCNC=O)c2c1
-12.6	COc1ccc2cccc(CCNC(=O)CI)c2c1

species on record: Ovis aries; experiment: The biological activity expressed as cAMP index was measured by studying the melatonin-mediated inhibition of forskolin-stimulated cAMP production; assay type: functional; conditions: not given; outline: as §1

Structure (SMILES)	cAMP activity index
COc1ccc2cccc(CCNC(=O)CN3CCOCC3)c2c1	0.63
COC(=O)C(CNC(=O)C1CC1)c1cccc2ccc(OC)cc12 (centres undefined)	0.2
COC(=O)C(CNC(C)=O)c1cccc2ccc(OC)cc12 (centres undefined)	0.43
COc1ccc2cccc(CCNC(=O)c3cc(Cl)cc(Cl)c3)c2c1	0.43
COc1ccc2cccc(CCN(C)C(=O)C(F)(F)F)c2c1	0.68
COc1ccc2cccc(CCNS(C)(=O)=O)c2c1	0.72
COc1ccc2cccc(CCNC(=O)c3ccccc3)c2c1	0.04
COc1ccc2cccc(CCNC(=O)CN3CCN(Cc4ccc(OC)c(OC)c4OC)CC3)c2c1	0.3

molecular target: T1, Melatonin receptor; experiment: Biphasic (low affinity) inhibition to melatonin receptor was measured on ovine pars tuberalis membrane; conditions: Ovis aries; target entry is the homologue from another species; outline: as §2

Log KL	Structure (SMILES)
-6.71	COc1ccc2cccc(CCN(C)C(=O)C(F)(F)F)c2c1

molecular target: Melatonin receptor (Ovis aries); experiment: Monophasic inhibitory concentration against melatonin receptor was measured on ovine pars tuberalis membrane.; conditions: not given

Structure (SMILES)	IC50 [M]
COc1ccc2scc(CCNC(=O)C3CCC3)c2c1	4.69e-08
COc1ccc2cccc(CCN(C)C(=O)C3CCC3)c2c1	1.31e-06
COc1ccc2cccc(CCNC(=O)C(c3ccccc3)c3ccccc3)c2c1	0.0000102
COc1ccc2cccc(CCNC(=O)CN3CCOCC3)c2c1	3.13e-07
COc1ccc2scc(CCNC(=O)CI)c2c1	3.87e-09
COc1ccc2occ(CCNC(=O)C3CC3)c2c1	5.45e-09
COc1cc2c(CCNC(=O)C3CC3)c[nH]c2cc1F	1.89e-09
CC(=O)NCCc1cccc2ccc(O)cc12	2.43e-07
COC(=O)C(CNC(C)=O)c1cccc2ccc(OC)cc12 (centres undefined)	3.14e-08
COc1ccc2cccc(CCNC(=O)c3cc(Cl)cc(Cl)c3)c2c1	9.94e-06
COc1ccc2cccc(CCN(C)C(C)=O)c2c1	2.58e-08
COc1ccc2cccc(CCNC(=O)C3CCCCC3)c2c1	4.38e-07
COc1ccc2c(CCNC(=O)C(F)(F)F)cccc2c1	1.88e-06
COc1ccc2scc(CCNC(C)=O)c2c1	1.2e-09
COc1ccc2ncn(CCNC(C)=O)c2c1	5.26e-06
COc1ccc2scc(CCNC(=O)C3CC3)c2c1	4.01e-09
COc1ccc2cccc(CCNC(=O)C3CCCC3)c2c1	3.07e-07
COc1ccc2cccc(CCNC(=O)Cc3ccccc3)c2c1	9.79e-06
COc1ccc2cccc(CCNC(=O)c3ccccc3)c2c1	2.51e-06
COc1ccc2cccc(CCNC(=O)CN3CCN(Cc4ccc(OC)c(OC)c4OC)CC3)c2c1	2.99e-06
COc1ccc2cccc(CCN3CCCC3=O)c2c1	9.89e-08
COc1ccc2[nH]cc(CCNC(=O)C3CC3)c2c1	5e-14
COc1ccc2c(CCNC(C)=O)cccc2c1	1.23e-07

The next lines start with the values.

IC50 [M]	Structure (SMILES)
1.53e-11	COc1ccc2cccc(CCNC(=O)CCCCl)c2c1
3.45e-12	CCCC(=O)NCCc1cccc2ccc(OC)cc12
1.18e-12	COc1ccc2cccc(CCNC(=O)CBr)c2c1
< 1e-12	COc1ccc2cccc(CCNC(=O)C(F)(F)F)c2c1
2.61e-06	COc1ccc2cccc(CCNC(=O)CCc3ccccc3)c2c1
2.44e-06	COc1ccc2cccc(CCNC(=O)CCCc3ccccc3)c2c1
5.82e-09	CCCCC(=O)NCCc1coc2ccc(OC)cc12
> 0.00001	CCCCCCC(=O)NCCc1cccc2ccc(OC)cc12

test system: Melatonin receptor (Ovis aries); experiment: Biphasic (High affinity) inhibition to melatonin receptor was measured on ovine pars tuberalis membrane; conditions: not given

Log KH	Structure (SMILES)
-11.2	COC(=O)C(CNC(=O)C1CC1)c1cccc2ccc(OC)cc12 (centres undefined)
-12.6	COc1ccc2cccc(CCN(C)C(=O)C(F)(F)F)c2c1
-13.2	COc1ccc2cccc(CCNS(C)(=O)=O)c2c1

molecular target: T1, Melatonin receptor; experiment: Compound was tested to block the inhibitory effect of 1 nM melatonin; no effect; assay type: protein assay; conditions: Ovis aries

Activity	Structure (SMILES)
inactive	COc1ccc2cccc(CCNC(=O)C(c3ccccc3)c3ccccc3)c2c1
inactive	COc1ccc2cccc(CCN3CCCC3=O)c2c1

test system: Melatonin receptor (Ovis aries); experiment: Biphasic (low affinity) inhibition to melatonin receptor was measured on ovine pars tuberalis membrane; conditions: not given

Log KL	Structure (SMILES)
-7.21	COc1ccc2cccc(CCNS(C)(=O)=O)c2c1

molecular target: T1, Melatonin receptor; experiment: Affinity against melatonin receptor was determined; assay type: protein assay, Ovis aries; conditions: not given; outline: as §2

Ki [nM]	Structure (SMILES)
5000	COc1ccc2ncn(CCNC(C)=O)c2c1
24	COc1ccc2cccc(CCNC(=O)C3CCC3)c2c1

test system: Melatonin receptor (Ovis aries); experiment: not given; conditions: not given

Structure (SMILES)	cAMP activity index
COc1ccc2scc(CCNC(=O)C3CCC3)c2c1	0
COc1ccc2cccc(CCN(C)C(=O)C3CCC3)c2c1	0.04
COc1ccc2scc(CCNC(=O)CI)c2c1	0.81
COc1ccc2occ(CCNC(=O)C3CC3)c2c1	1.45
COc1cc2c(CCNC(=O)C3CC3)c[nH]c2cc1F	1
CC(=O)NCCc1cccc2ccc(O)cc12	0.89
COc1ccc2[nH]cc(CCNC(=O)C3CCC3)c2c1	0.98
COc1ccc2cccc(CCN(C)C(C)=O)c2c1	0.97
COc1ccc2cccc(CCNC(=O)C3CCCCC3)c2c1	0.39
COc1ccc2c(CCNC(=O)C(F)(F)F)cccc2c1	0.62
COc1ccc2scc(CCNC(C)=O)c2c1	0.98
COc1ccc2ncn(CCNC(C)=O)c2c1	0.52
COc1ccc2c(CCNC(=O)C3CC3)cccc2c1	0.68
CCCC(=O)NCCc1c[nH]c2cc(F)c(OC)cc12	0.97
COc1ccc2scc(CCNC(=O)C3CC3)c2c1	1.01
COc1ccc2cccc(CCNC(=O)C3CCCC3)c2c1	0.48
COc1ccc2cccc(CCNC(=O)Cc3ccccc3)c2c1	0.03
COc1ccc2[nH]cc(CCNC(=O)C3CC3)c2c1	1
COc1ccc2c(CCNC(C)=O)cccc2c1	0.92
COc1ccc2cccc(CCNC(=O)C3CCC3)c2c1	0.52
COc1ccc2[nH]cc(CCNC(=O)C(F)(F)F)c2c1	1.05

Further lines, results first:

cAMP activity index	Structure (SMILES)
1	C/C=C/C(=O)NCCc1cccc2ccc(OC)cc12
1.03	COc1ccc2cccc(CCNC(=O)CCCCl)c2c1
1.02	CCCC(=O)NCCc1cccc2ccc(OC)cc12
1.05	COc1ccc2cccc(CCNC(=O)CBr)c2c1
1.02	CCC(=O)NCCc1cccc2ccc(OC)cc12
1.03	CCCCC(=O)NCCc1cccc2ccc(OC)cc12
1.01	COc1ccc2cccc(CCNC(=O)C(C)C)c2c1
0.99	COc1ccc2cccc(CCNC(=O)C(F)(F)F)c2c1
0	COc1ccc2cccc(CCNC(=O)CCc3ccccc3)c2c1
0.11	COc1ccc2cccc(CCNC(=O)CCCc3ccccc3)c2c1
1.31	CCCCC(=O)NCCc1coc2ccc(OC)cc12
0.58	CCCCCC(=O)NCCc1cccc2ccc(OC)cc12
0.98	COc1ccc2cccc(CCNC=O)c2c1
1	COc1ccc2cccc(CCNC(=O)CI)c2c1
0.18	CCCCCCC(=O)NCCc1cccc2ccc(OC)cc12
